Reference: ChEMBL document CHEMBL2331117 (J Med Chem, 2013)

How the values were obtained:
Mus musculus [1] = assay: In vivo inhibition of mTORC1-mediated phosphorylation of pS6 at (serine 240/244) in human MCF7 cells xenografted into athymic nude mouse at 100 mg/kg, po after 24 hrs by Western blotting analysis relative to control; format: functional; conditions: MCF7, 24 h
Summary of the method: (§1)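 MCF-7 cells (DMEM, 10% FBS) were implanted subcutaneously at 5 × 10^6 cells in 50% cold HBSS/50% growth-factor-reduced matrigel into the hindflank of 5−8 week old female nude mice. At tumor size 40−150 mg, mice received a single oral dose of 100 mg/kg. Tumor lysates were pooled per group. Phospho-AKT (S473, T308), p70S6K (T389), S6 (S240/244) and 4E-BP1 (T37/46) were measured by Western blot normalized to α-tubulin.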

Mus musculus [2] = assay: In vivo inhibition of mTORC1-mediated phosphorylation of pS6 at (serine 240/244) in human MCF7 cells xenografted into athymic nude mouse at 100 mg/kg, po after 8 hrs by Western blotting analysis relative to control; format: functional; conditions: MCF7, 8 h; summary of the method: as §1
[3] = AUC (0 to infinity) in cynomolgus monkey at 3 mg/kg, po; format: ADME, organism-based, Macaca fascicularis; set-up: dose 3 mg/kg, route oral, time infinity; conditions: plasma
Summary of the method: (§2)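 Single-dose PK: female athymic nude mice (10 mg/kg), female CD rats and male beagle dogs (3 mg/kg), male cynomolgus monkeys (3 mg/kg), given iv and by oral gavage. Solution in EPW (5% ethanol/45% PEG400/water), with 1:2 HCl (m/m) for mouse, rat and dog and 1:1.5 HCl (m/m) for monkey. Plasma levels followed over 24 h.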

[4] = molecular target: ATP-dependent translocase ABCB1 (Homo sapiens, UniProt P08183); assay: Activity at P-glycoprotein (unknown origin)
ATP-dependent translocase ABCB1, sequence (P08183 whole entry): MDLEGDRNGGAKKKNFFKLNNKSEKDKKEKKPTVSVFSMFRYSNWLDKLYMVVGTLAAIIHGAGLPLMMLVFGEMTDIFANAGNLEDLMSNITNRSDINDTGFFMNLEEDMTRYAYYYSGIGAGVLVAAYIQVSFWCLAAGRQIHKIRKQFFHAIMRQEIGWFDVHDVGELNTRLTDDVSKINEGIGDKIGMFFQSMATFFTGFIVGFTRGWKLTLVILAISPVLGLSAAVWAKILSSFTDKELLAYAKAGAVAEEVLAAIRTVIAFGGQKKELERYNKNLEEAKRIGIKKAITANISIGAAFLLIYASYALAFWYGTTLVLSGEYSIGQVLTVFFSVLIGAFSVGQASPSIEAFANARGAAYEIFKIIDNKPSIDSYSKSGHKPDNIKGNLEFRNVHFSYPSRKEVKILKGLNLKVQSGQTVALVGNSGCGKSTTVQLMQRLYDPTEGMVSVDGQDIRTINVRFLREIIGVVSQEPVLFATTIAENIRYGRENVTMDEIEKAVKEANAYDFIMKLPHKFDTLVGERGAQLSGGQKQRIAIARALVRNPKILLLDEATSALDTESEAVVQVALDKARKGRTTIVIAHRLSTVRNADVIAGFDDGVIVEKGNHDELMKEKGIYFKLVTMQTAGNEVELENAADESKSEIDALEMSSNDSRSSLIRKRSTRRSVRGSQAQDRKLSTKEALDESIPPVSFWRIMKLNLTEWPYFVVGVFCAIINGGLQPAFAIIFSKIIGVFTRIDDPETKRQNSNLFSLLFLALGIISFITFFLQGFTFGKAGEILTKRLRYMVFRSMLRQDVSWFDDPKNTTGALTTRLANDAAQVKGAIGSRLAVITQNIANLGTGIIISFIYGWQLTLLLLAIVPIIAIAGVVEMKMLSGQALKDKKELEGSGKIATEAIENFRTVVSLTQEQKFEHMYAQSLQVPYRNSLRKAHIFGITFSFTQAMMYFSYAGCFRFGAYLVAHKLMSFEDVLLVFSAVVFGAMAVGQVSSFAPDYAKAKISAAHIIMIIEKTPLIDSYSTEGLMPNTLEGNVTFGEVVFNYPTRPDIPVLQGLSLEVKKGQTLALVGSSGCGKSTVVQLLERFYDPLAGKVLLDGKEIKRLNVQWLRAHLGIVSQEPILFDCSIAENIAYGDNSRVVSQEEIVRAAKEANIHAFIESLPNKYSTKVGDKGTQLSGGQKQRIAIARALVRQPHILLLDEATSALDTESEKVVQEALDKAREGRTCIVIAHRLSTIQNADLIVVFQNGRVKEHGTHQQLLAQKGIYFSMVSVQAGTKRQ

Mus musculus [5] = assay: In vivo inhibition of mTORC1-mediated phosphorylation of p70S6K at […] in human MCF7 cells xenografted into athymic nude mouse at 100 mg/kg, po after 16 hrs by Western blotting analysis relative to control; format: functional; conditions: MCF7, 16 h; summary of the method: as §1
Cytochrome P450 3A4 = Cytochrome P450 3A4 (Homo sapiens, UniProt P08684); assay: Induction of CYP3A4 (unknown origin); format: ADME
Cytochrome P450 2D6 = Cytochrome P450 2D6 (Homo sapiens, UniProt P10635); assay: Inhibition of CYP2D6 (unknown origin); format: ADME
Cytochrome P450 2D6, sequence (P10635 whole entry): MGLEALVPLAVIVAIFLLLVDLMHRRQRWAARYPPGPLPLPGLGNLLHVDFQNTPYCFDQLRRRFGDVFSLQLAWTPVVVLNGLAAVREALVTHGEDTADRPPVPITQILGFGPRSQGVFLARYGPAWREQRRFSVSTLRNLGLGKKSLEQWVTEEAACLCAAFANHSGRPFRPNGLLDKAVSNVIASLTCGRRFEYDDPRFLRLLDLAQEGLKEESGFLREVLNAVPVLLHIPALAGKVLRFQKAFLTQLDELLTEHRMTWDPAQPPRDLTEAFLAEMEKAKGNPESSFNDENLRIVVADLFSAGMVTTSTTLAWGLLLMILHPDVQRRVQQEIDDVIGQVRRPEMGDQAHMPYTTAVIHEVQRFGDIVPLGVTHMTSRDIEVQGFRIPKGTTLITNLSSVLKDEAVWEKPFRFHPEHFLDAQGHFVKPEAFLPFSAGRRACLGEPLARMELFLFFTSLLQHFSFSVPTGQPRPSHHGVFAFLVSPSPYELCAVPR

[6] = Oral bioavailability in Beagle dog at 3 mg/kg; format: ADME, organism-based, Canis lupus familiaris; conditions: in vivo
Summary of the method: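 For single-dose PK, compound was given intravenously and by oral gavage as a solution in EPW (5% ethanol/45% PEG400/water + 1:2 HCl m/m). Doses were 10 mg/kg in female athymic nude mice and 3 mg/kg in female CD rats and male beagle dogs.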

Mus musculus [7] = assay: In vivo inhibition of mTORC2-mediated phosphorylation of AKT at serine 473 in human MCF7 cells xenografted into athymic nude mouse at 100 mg/kg, po after 16 hrs by Western blotting analysis relative to control; format: functional; conditions: MCF7, 16 h; summary of the method: as §1
[8] = Plasma concentration in athymic mouse plasma xenografted with human PC3 cells at 100 mg/kg, po after 4 hrs; format: ADME, organism-based, PC-3; set-up: dose 100 mg/kg, route oral
[9] = molecular target: Serine/threonine-protein kinase Chk1 (Homo sapiens, UniProt O14757); assay: Inhibition of CHK1 (unknown origin)
Serine/threonine-protein kinase Chk1, sequence (O14757 whole entry): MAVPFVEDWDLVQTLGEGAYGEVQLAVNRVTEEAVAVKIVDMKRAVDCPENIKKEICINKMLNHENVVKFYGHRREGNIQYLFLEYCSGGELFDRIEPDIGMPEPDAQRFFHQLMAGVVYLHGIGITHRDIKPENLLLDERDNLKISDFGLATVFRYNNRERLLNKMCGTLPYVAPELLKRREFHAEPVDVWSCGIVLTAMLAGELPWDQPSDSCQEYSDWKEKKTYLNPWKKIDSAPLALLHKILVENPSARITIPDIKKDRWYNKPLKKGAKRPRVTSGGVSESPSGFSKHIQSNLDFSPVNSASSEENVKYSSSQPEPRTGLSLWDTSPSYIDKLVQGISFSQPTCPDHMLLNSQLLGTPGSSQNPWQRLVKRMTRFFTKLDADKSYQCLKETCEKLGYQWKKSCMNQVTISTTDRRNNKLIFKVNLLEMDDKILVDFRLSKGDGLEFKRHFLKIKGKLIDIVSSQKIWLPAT

[10] = Volume of distribution at steady state in athymic nude mouse at 10 mg/kg, iv; format: ADME, organism-based; set-up: dose 10 mg/kg, route intravenous; conditions: in vivo, read-out: Vdss
[11] = Plasma concentration in athymic mouse plasma xenografted with human MCF7 cells at 100 mg/kg, po after 1 hr; format: ADME, organism-based; set-up: dose 100 mg/kg, route oral
Summary of the method: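 MCF-7 cells (5 × 10^6, in 50% cold HBSS/50% growth-factor-reduced matrigel) were implanted subcutaneously in the hindflank of 5–8 week old female nude mice. At 40–150 mg tumour size, mice received a single oral dose of 100 mg/kg, and plasma was sampled at the listed times after dosing.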

Mus musculus [12] = assay: In vivo inhibition of mTORC1-mediated phosphorylation of 4EBP1 at ([…]) in human MCF7 cells xenografted into athymic nude mouse at 100 mg/kg, po after 4 hrs by Western blotting analysis relative to control; format: functional; conditions: MCF7, 4 h; summary of the method: as §1
CDK3/cyclin E = CDK3/cyclin E (Homo sapiens, UniProt O96020+P24864+Q00526); assay: Inhibition of CDK3/Cyclin E (unknown origin); format: protein-complex assay
CDK3/cyclin E, sequence (P24864 whole entry): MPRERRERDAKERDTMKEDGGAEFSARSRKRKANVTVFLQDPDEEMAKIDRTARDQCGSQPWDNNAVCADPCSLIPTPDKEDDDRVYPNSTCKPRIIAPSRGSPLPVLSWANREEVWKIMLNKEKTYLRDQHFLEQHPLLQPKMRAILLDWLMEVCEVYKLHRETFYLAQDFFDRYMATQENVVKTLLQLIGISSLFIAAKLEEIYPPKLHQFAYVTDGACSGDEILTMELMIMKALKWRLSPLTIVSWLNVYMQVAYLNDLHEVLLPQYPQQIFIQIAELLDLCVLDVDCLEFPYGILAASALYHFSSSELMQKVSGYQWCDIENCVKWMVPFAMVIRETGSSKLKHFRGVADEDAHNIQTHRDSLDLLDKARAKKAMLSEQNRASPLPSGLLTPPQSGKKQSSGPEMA
CDK3/cyclin E, sequence (O96020 whole entry): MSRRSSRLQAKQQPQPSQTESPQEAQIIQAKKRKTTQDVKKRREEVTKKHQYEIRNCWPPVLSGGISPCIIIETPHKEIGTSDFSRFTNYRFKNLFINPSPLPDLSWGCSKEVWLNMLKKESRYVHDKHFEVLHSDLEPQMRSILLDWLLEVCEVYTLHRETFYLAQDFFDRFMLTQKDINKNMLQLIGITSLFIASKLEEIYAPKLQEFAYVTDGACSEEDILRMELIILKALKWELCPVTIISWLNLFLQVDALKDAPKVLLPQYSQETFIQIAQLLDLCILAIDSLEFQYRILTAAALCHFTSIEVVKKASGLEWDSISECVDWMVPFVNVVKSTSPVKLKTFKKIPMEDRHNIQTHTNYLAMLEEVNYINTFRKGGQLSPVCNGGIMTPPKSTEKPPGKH
CDK3/cyclin E, sequence (Q00526 whole entry): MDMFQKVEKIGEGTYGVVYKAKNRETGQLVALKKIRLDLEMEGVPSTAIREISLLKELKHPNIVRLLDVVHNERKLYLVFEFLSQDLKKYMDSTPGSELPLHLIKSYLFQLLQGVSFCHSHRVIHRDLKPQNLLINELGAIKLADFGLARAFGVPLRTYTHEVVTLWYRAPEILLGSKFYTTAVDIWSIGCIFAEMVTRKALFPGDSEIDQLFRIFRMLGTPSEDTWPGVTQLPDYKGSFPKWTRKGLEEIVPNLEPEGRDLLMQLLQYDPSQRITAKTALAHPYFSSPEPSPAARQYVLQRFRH

[13] = Plasma protein binding in rat at 5 uM; format: ADME, cell-free; conditions: read-out: PPB (converted)
Mus musculus [14] = assay: In vivo inhibition of mTOR1-mediated phosphorylation of p70S6K at […] in human MCF7 cells xenografted into athymic nude mouse at 100 mg/kg, po after 8 hrs by Western blotting analysis relative to control; format: functional; conditions: MCF7, 8 h
Mus musculus [15] = assay: In vivo inhibition of mTORC2-mediated phosphorylation of AKT at serine 473 in human PC3 cells xenografted into athymic nude mouse at 100 mg/kg, po after 24 hrs by Western blotting analysis relative to control; format: functional; conditions: PC-3, 24 h
Summary of the method: (§3)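 PC-3 cells grown in DMEM with 20% FBS were implanted subcutaneously at 3 × 10^6 cells in ice-cold HBSS into the hindflank of 5−8 week old male nude mice. At tumor size 200−500 mg, mice received a single oral dose of 100 mg/kg. Plasma and tumors were collected at 1, 4, 8, 16, 24 and 32 h. Tumor lysates from each group (n = 5) were pooled. Phospho-proteins were quantified by Western blot and normalized to α-tubulin.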

[16] = AUC (0 to infinity) in cynomolgus monkey at 3 mg/kg, iv; format: ADME, organism-based, Macaca fascicularis; set-up: time infinity, dose 3 mg/kg, route intravenous; conditions: plasma; summary of the method: as §2
[17] = molecular target: Vascular endothelial growth factor receptor 2 (Homo sapiens, UniProt P35968); assay: Inhibition of KDR (unknown origin)
Vascular endothelial growth factor receptor 2, sequence (P35968 whole entry): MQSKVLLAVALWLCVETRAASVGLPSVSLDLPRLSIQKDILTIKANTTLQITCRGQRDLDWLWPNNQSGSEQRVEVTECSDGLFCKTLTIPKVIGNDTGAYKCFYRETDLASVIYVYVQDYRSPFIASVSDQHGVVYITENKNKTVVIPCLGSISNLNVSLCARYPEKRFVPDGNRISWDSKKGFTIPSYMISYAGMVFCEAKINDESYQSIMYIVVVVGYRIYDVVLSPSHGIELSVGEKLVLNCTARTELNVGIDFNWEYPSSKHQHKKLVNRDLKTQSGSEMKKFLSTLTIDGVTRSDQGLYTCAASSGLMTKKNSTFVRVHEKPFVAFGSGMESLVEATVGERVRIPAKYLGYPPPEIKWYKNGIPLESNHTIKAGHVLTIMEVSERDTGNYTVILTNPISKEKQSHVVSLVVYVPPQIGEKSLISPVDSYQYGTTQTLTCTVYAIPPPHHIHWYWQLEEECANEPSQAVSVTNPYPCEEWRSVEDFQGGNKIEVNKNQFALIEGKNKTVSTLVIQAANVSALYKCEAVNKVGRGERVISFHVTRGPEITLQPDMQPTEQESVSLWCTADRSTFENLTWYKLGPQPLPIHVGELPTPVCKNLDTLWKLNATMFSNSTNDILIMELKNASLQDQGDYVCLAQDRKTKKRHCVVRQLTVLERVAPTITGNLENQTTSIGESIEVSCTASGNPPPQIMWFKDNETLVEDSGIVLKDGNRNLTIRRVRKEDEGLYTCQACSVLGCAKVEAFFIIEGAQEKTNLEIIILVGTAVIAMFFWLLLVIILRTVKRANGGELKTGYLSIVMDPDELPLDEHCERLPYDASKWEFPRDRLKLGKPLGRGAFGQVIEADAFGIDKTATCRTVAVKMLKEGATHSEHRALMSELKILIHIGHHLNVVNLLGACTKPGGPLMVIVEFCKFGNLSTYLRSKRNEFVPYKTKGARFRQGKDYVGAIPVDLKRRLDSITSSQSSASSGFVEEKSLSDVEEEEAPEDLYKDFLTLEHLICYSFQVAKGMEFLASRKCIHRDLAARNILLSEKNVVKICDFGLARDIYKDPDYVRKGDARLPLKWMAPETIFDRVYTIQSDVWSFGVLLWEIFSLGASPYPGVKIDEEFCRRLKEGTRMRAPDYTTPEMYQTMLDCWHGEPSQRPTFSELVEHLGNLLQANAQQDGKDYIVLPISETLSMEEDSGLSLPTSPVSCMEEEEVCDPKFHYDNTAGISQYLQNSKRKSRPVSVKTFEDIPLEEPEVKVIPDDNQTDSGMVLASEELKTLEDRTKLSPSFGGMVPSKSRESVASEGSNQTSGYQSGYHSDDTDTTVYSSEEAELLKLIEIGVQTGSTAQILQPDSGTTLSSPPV

[18] = Drug uptake in tumor of athymic mouse xenografted with human MCF7 cells at 100 mg/kg, po after 8 hrs; format: ADME, organism-based, Neoplasm; set-up: dose 100 mg/kg, route oral; conditions: read-out: Drug uptake
Mus musculus [19] = assay: In vivo inhibition of mTORC1-mediated phosphorylation of pS6 at (serine 240/244) in human PC3 cells xenografted into athymic nude mouse at 100 mg/kg, po after 4 hrs by Western blotting analysis relative to control; format: functional; conditions: PC-3, 4 h; summary of the method: as §3
[20] = Drug uptake in tumor of athymic mouse xenografted with human PC3 cells at 100 mg/kg, po after 4 hrs; format: ADME, organism-based, Neoplasm, PC-3; set-up: dose 100 mg/kg, route oral; conditions: read-out: Drug uptake
Summary of the method: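 PC-3 cells (3 × 10⁶, passages 10–14, in ice-cold HBSS) were implanted sc in 5–8 week old male nude mice. Tumors of 200–500 mg received a single oral 100 mg/kg dose. Plasma and tumor were collected at 1, 4, 8, 16, 24 and 32 h and homogenized in buffer. Lysates were pooled per group (n = 5), and phospho-proteins were measured by Western blot normalized to α-tubulin.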

Mus musculus [21] = assay: In vivo inhibition of mTORC2-mediated phosphorylation of AKT at serine 473 in human PC3 cells xenografted into athymic nude mouse at 100 mg/kg, po after 16 hrs by Western blotting analysis relative to control; format: functional; conditions: PC-3, 16 h; summary of the method: as §3
Mus musculus [22] = assay: In vivo inhibition of mTORC1-mediated phosphorylation of 4EBP1 at ([…]) in human PC3 cells xenografted into athymic nude mouse at 100 mg/kg, po after 1 hr by Western blotting analysis relative to control; format: functional; conditions: PC-3, 1 h; summary of the method: as §3
Mus musculus [23] = assay: In vivo inhibition of mTORC1-mediated phosphorylation of p70S6K at […] in human MCF7 cells xenografted into athymic nude mouse at 100 mg/kg, po after 4 hrs by Western blotting analysis relative to control; format: functional; conditions: MCF7, 4 h; summary of the method: as §1

AUC(0-inf) [3]: 0.7 µM·h | Activity [4]: > 20 µM | Activity (Cytochrome P450 3A4): 50 µM | INH (Cytochrome P450 2D6): > 20 µM | bioavailability [6]: 69.6% | concentration at 4 h [8]: 21.3 µM | IC50 [9]: > 3.5 µM | Vd [10]: 1.96 L/kg | concentration at 1 h [11]: 34.4 µM | IC50 (CDK3/cyclin E): > 10 µM | fraction unbound at 5 µM [13]: 0.15 | AUC(0-inf) [16]: 1.31 µM·h | IC50 [17]: > 3.5 µM | concentration at 8 h [18]: 16.6 µM | concentration at 4 h [20]: 18.6 µM
Structure (SMILES): Cc1c(C(=O)N2CCOc3ccc(-c4ccc(N)nc4)cc3C2)ccc(S(C)(=O)=O)c1F
inhibition in vivo at 100 mg/kg (Mus musculus [1]): -24% | inhibition in vivo at 100 mg/kg (Mus musculus [2]): 98% | inhibition in vivo at 100 mg/kg (Mus musculus [5]): 41% | inhibition in vivo at 100 mg/kg (Mus musculus [7]): 69% | inhibition in vivo at 100 mg/kg (Mus musculus [12]): 85% | inhibition in vivo at 100 mg/kg (Mus musculus [14]): 81% | inhibition in vivo at 100 mg/kg (Mus musculus [15]): 5% | inhibition in vivo at 100 mg/kg (Mus musculus [19]): 90% | inhibition in vivo at 100 mg/kg (Mus musculus [21]): 55% | inhibition in vivo at 100 mg/kg (Mus musculus [22]): 94% | inhibition in vivo at 100 mg/kg (Mus musculus [23]): 85%
